Assay results from ChEMBL document CHEMBL3352666, “Human Toll-like receptor 8-selective agonistic activities in 1-alkyl-1H-benzimidazol-2-amines” (J Med Chem, 2014).
The source made the active and inactive calls.

Assays:
Type in all cases: cell-based
[1] = molecular target: Toll-like receptor 2 (Homo sapiens) (UniProt O60603); experiment: Agonist activity at human TLR2 stably expressed in HEK293 cells co-expressing secreted alkaline phosphatase assessed as NF-kappaB induction by liquid handler-assisted reporter gene assay
Summary of the method: (§1)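 HEK293 reporter cells stably co-transfected with the respective human TLR or NOD receptor plus NF-κB/AP-1-driven secreted alkaline phosphatase, kept in selection medium. About 10^5 cells/ml were incubated with graded concentrations of test compound in 384-well format. Supernatant sAP was read colorimetrically at 620 nm with an alkaline phosphatase-specific chromogen in detection medium.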

[2] = molecular target: Toll-like receptor 3 (Homo sapiens) (UniProt O15455); experiment: Agonist activity at human TLR3 stably expressed in HEK293 cells co-expressing secreted alkaline phosphatase assessed as NF-kappaB induction by liquid handler-assisted reporter gene assay; summary of the method: as §1
[3] = molecular target: T1, Nucleotide-binding oligomerization domain-containing protein 1 (Homo sapiens) (UniProt Q9Y239); experiment: Agonist activity at human NOD1 stably expressed in HEK293 cells co-expressing secreted alkaline phosphatase assessed as NF-kappaB induction by liquid handler-assisted reporter gene assay; summary of the method: as §1
T1 sequence (whole entry): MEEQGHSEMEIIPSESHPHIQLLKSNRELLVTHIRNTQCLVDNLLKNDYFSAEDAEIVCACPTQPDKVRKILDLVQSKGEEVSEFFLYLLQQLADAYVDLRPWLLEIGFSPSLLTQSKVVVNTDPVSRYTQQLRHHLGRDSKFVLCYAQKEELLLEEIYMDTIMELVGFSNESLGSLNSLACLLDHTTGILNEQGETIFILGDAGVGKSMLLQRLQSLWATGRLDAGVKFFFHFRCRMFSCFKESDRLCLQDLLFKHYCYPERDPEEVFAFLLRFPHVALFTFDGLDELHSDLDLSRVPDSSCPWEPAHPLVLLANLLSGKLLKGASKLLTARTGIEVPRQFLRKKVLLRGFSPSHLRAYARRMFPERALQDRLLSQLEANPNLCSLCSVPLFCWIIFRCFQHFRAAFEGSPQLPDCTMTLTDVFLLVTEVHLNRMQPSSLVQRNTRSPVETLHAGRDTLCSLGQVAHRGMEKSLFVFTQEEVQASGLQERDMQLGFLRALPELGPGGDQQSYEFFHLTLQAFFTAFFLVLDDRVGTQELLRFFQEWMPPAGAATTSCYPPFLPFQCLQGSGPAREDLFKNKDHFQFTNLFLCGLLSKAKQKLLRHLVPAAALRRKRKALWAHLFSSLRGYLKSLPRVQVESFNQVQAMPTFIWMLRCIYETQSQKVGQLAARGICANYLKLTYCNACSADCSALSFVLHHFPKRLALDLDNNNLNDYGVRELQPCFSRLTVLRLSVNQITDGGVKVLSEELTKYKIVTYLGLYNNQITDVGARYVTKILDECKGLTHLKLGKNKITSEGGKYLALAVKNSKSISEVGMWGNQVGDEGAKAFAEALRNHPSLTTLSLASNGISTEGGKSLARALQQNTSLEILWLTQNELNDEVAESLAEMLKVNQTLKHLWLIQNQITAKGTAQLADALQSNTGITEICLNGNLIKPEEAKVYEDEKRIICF

[4] = molecular target: T2, Toll-like receptor 9 (Homo sapiens) (UniProt Q9NR96); experiment: Agonist activity at human TLR9 stably expressed in HEK293 cells co-expressing secreted alkaline phosphatase assessed as NF-kappaB induction by liquid handler-assisted reporter gene assay; summary of the method: as §1
T2 sequence (whole entry): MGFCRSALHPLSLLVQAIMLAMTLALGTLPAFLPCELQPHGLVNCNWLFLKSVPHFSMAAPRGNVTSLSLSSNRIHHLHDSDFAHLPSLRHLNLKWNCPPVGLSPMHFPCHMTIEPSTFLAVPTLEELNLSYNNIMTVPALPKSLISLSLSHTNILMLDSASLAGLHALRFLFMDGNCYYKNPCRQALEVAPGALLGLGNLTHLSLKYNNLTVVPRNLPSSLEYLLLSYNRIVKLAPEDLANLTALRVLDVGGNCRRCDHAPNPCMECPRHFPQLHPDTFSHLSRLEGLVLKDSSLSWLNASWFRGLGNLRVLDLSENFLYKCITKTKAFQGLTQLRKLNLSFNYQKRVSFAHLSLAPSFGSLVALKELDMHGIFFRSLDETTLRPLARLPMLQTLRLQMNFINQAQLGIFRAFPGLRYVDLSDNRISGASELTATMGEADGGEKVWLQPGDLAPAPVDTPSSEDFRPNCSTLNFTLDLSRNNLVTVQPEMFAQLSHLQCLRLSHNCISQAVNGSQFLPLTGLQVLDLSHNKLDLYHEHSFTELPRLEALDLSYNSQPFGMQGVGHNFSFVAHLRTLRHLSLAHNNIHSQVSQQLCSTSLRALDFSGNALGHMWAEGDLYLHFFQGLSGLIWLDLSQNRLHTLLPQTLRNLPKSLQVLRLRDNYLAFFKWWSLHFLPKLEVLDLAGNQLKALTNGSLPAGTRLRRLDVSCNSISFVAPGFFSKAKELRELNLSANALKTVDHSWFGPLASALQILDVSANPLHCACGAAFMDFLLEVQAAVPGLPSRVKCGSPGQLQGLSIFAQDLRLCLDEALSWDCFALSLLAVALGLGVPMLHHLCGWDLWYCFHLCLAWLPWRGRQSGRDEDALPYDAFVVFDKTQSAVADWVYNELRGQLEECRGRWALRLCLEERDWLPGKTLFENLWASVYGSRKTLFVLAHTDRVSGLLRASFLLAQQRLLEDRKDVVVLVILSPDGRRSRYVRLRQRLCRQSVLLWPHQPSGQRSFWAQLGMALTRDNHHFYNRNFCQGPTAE

[5] = molecular target: Toll-like receptor 4 (Homo sapiens) (UniProt O00206); experiment: Agonist activity at human TLR4 stably expressed in HEK293 cells co-expressing secreted alkaline phosphatase assessed as NF-kappaB induction by liquid handler-assisted reporter gene assay; summary of the method: as §1

Measured: Activity

Chain of Toll-like receptor 4 (Homo sapiens) (O00206 whole entry): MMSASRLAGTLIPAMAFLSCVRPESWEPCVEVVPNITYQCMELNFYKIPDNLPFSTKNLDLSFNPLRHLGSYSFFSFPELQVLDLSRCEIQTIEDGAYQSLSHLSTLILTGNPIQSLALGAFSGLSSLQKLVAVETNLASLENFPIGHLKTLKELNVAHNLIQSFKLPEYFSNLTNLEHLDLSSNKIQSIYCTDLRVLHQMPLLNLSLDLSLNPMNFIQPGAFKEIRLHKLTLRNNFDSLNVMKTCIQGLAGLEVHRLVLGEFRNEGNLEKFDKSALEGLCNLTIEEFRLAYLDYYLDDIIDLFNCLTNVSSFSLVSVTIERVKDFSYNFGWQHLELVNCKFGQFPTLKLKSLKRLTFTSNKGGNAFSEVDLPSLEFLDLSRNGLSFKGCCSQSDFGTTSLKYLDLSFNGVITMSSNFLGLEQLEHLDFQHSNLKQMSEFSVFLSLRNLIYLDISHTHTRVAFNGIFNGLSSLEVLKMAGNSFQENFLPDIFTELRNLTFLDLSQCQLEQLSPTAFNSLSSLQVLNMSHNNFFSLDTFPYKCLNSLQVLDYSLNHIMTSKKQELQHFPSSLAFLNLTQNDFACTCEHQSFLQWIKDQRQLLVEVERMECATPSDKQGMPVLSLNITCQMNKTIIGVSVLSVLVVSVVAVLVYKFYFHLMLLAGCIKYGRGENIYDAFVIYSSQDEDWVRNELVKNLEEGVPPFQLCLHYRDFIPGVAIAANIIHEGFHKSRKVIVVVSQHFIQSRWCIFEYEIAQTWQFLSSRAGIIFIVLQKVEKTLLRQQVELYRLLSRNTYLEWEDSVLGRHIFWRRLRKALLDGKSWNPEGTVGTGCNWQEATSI
Chain of Toll-like receptor 2 (Homo sapiens) (O60603 whole entry): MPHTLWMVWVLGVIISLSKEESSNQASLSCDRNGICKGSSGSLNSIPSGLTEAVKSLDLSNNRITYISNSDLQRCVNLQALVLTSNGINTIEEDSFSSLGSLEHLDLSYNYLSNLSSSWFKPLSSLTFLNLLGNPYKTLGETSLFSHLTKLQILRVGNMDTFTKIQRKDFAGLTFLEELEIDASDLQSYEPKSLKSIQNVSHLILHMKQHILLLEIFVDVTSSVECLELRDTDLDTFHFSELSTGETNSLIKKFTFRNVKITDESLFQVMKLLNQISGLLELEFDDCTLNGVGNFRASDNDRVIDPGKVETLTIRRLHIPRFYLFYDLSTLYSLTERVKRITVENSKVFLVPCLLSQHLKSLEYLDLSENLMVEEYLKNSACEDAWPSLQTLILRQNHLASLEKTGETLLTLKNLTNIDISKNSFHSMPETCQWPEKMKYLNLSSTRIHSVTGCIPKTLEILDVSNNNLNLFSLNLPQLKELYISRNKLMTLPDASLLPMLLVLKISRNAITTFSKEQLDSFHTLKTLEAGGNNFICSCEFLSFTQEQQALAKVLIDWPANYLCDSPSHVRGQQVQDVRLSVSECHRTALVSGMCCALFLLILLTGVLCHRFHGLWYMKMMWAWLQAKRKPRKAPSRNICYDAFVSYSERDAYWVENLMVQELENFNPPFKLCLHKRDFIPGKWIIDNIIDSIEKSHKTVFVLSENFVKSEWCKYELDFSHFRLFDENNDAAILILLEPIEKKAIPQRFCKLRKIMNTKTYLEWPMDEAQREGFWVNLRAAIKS
Chain of Toll-like receptor 3 (Homo sapiens) (O15455 whole entry, the tested form may be a part): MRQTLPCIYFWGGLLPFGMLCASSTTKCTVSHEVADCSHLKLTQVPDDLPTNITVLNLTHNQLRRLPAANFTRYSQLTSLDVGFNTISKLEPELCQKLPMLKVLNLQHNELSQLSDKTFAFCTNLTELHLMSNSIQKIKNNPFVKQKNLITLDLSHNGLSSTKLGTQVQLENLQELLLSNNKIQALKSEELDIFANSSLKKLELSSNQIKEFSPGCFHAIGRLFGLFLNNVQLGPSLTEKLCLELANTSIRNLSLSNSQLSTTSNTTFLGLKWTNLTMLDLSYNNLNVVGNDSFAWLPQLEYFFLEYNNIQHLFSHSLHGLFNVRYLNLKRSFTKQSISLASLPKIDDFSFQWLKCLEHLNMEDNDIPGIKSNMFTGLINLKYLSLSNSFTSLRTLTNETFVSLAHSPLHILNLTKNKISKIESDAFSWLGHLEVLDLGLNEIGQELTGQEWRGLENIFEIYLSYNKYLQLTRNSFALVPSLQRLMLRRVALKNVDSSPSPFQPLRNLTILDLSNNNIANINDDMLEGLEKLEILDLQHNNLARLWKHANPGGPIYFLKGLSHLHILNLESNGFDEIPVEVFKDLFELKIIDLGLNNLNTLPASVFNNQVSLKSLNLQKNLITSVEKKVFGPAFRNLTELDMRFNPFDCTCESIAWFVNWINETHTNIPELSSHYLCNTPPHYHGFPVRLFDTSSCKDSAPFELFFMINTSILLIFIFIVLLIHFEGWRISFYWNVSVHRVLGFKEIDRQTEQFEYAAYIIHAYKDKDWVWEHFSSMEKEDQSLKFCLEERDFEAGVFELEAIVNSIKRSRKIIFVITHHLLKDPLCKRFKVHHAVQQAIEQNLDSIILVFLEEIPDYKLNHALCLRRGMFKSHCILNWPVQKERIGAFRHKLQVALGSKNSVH

CCCCCn1c(N)nc2cccnc21
inactive: all assays above

Nc1nc2ccccc2n1Cc1ccccc1
inactive: all assays above

CCCCCn1c(N)nc2cnccc21
inactive: all assays above

CCCCCn1c(N)nc2ccncc21
inactive: all assays above

CCCCC1(O)C(N)=Nc2ccccc21 (stereo not given)
inactive: all assays above

CCCCCn1c(N)nc2c(F)cccc21
inactive: all assays above

CCCCCn1c(N)nc2c(C)cccc21
inactive: all assays above

CCCCCn1c(N)nc2c(Cl)cccc21
inactive: all assays above

NCc1cccc(Cn2c(N)nc3ccccc32)c1
inactive: all assays above

CCCCOC(=O)n1c(N)nc2ccccc21
inactive: all assays above

CCCCCn1c(N)nc2c(C(F)(F)F)cccc21
inactive: all assays above

CCCCCn1c(N)nc2c(Br)cccc21
inactive: all assays above

CCCCCn1c(N)nc2c(Cc3ccccc3)cccc21
inactive: all assays above

CCCCCn1c(NC(C)=O)nc2ccccc21
inactive: all assays above

CCCCCn1c(N)nc2ncccc21
inactive: all assays above

CCCCC1C(N)=Nc2ccccc21.Cl (stereo not given)
inactive: all assays above

CCCCCn1c(N)nc2ccc3ccccc3c21
inactive: all assays above

CCCCCn1c(N)nc2cc3ccccc3cc21
inactive: all assays above

CCCCCn1c(N)nc2c(-c3ccccc3)cccc21
inactive: all assays above

CCCCCn1c(N)nc2c([N+](=O)[O-])cccc21
inactive: all assays above

CCCCCn1c(N)nc2c(OCc3ccccc3)cccc21
inactive: all assays above
